ChEMBL document CHEMBL5137084 (J Med Chem, 2022)

Columns and labels:
[1] = Metabolic stability of the compound in carboxylesterase 1 knockout mouse brain assessed as parent compound remaining at 10 uM measured after 1 hr in by UPLC analysis; type: ADME, tissue-based
Outline: (§1)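 Plasma, or liver or brain homogenised 10-fold in 0.1 M potassium phosphate buffer, from CES1−/− mice. Spiked with 10 μM prodrug (final) and shaken at 37 °C for 1 h, in triplicate. Samples at 0 and 1 h were quenched with three volumes of acetonitrile containing losartan. Intact prodrug was measured by UHPLC-orbitrap MS and expressed as % remaining, mean ± SE.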

[2] = AUC in carboxylesterase 1 knockout C57BL/6 mouse brain at 10 mg/kg, po administered as single dose measured upto 8 hrs by LC-MS/MS analysis; type: ADME, organism-based; design: time < 8 hrs, dose 10 mg/kg, route po; details: in vivo
Outline: (§2)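 Cardiac blood is spun to plasma and brains are flash frozen. Intact prodrug and released parent are quantified by LC-MS/MS against matrix-matched standards. Parameters come from non-compartmental analysis; mean ± SEM.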

[3] = Half life in carboxylesterase 1 knockout C57BL/6 mouse brain at 10 mg/kg, po administered as single dose measured upto 8 hrs by LC-MS/MS analysis; type: ADME, organism-based; outline: as §2
[4] = AUC in carboxylesterase 1 knockout C57BL/6 mouse plasma at 10 mg/kg, po administered as single dose measured upto 8 hrs by LC-MS/MS analysis; type: ADME, organism-based; design: time < 8 hrs, dose 10 mg/kg, route po; details: in vivo; outline: as §2
[5] = Half life in carboxylesterase 1 knockout C57BL/6 mouse plasma at 10 mg/kg, po administered as single dose measured upto 8 hrs by LC-MS/MS analysis; type: ADME, organism-based; outline: as §2
[6] = Cmax in carboxylesterase 1 knockout C57BL/6 mouse plasma at 10 mg/kg, po administered as single dose measured upto 8 hrs by LC-MS/MS analysis; type: ADME, organism-based; design: time < 8 hrs, dose 10 mg/kg, route po; details: in vivo; outline: as §2
[7] = Cmax in carboxylesterase 1 knockout C57BL/6 mouse brain at 10 mg/kg, po administered as single dose measured upto 8 hrs by LC-MS/MS analysis; type: ADME, organism-based; design: time < 8 hrs, dose 10 mg/kg, route po; details: in vivo; outline: as §2
[8] = Tmax in carboxylesterase 1 knockout C57BL/6 mouse brain at 10 mg/kg, po administered as single dose measured upto 8 hrs by LC-MS/MS analysis; type: ADME, organism-based; outline: as §2
[9] = Metabolic stability of the compound in carboxylesterase 1 knockout mouse liver assessed as parent compound remaining at 10 uM measured after 1 hr in by UPLC analysis; type: ADME, tissue-based; outline: as §1
[10] = Drug release in carboxylesterase 1 knockout C57BL/6 mouse brain at 10 mg/kg, po administered as single dose measured after 2 hrs by LC-MS/MS analysis; type: ADME, organism-based; details: in vivo
Outline: (§3)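 Mice are killed 2 h post-dose by CO2, with cardiac-puncture plasma and whole brain taken. After acetonitrile/losartan extraction, released parent and intact prodrug are measured by LC-MS/MS. Brain-to-plasma ratio is computed from released-parent levels; mean ± SEM.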

[11] = Metabolic stability of the compound in carboxylesterase 1 knockout mouse plasma assessed as parent compound remaining at 10 uM measured after 1 hr in by UPLC analysis; type: ADME, cell-free; outline: as §1
[12] = Brain to plasma ratio in carboxylesterase 1 knockout C57BL/6 mouse at 10 mg/kg, po administered as single dose measured after 2 hrs by LC-MS/MS analysis; type: ADME, organism-based; outline: as §3
[13] = Drug release in carboxylesterase 1 knockout C57BL/6 mouse plasma at 10 mg/kg, po administered as single dose measured after 2 hrs by LC-MS/MS analysis; type: ADME, organism-based; details: in vivo, read-out: Activity; outline: as §3
[14] = Tmax in carboxylesterase 1 knockout C57BL/6 mouse plasma at 10 mg/kg, po administered as single dose measured upto 8 hrs by LC-MS/MS analysis; type: ADME, organism-based; outline: as §2
[15] = Prodrug conversion in carboxylesterase 1 knockout C57BL/6 mouse brain assessed as increase in 2,6-Dimethoxy-4-(4-phenyl-5-thiophen-2-yl-1H-imidazol-2-yl)phenol release at 10 mg/kg, po administered as single dose measured after 2 hrs by LC-MS/MS analysis; type: ADME, organism-based; details: in vivo
[16] = Prodrug conversion in carboxylesterase 1 knockout C57BL/6 mouse plasma assessed as increase in 2,6-Dimethoxy-4-(4-phenyl-5-thiophen-2-yl-1H-imidazol-2-yl)phenol release at 10 mg/kg, po administered as single dose measured after 2 hrs by LC-MS/MS analysis; type: ADME, organism-based; details: in vivo
[17] = Ratio of prodrug conversion in carboxylesterase 1 knockout C57BL/6 mouse brain to plasma assessed as 2,6-Dimethoxy-4-(4-phenyl-5-thiophen-2-yl-1H-imidazol-2-yl)phenol release at 10 mg/kg, po administered as single dose measured after 2 hrs by LC-MS/MS analysis; type: ADME, organism-based; outline: as §3
[18] = Prodrug conversion in carboxylesterase 1 knockout C57BL/6 mouse plasma assessed as Cmax of 2,6-Dimethoxy-4-(4-phenyl-5-thiophen-2-yl-1H-imidazol-2-yl)phenol at 15.12 mg/kg, po administered as single dose measured upto 8 hrs by LC-MS/MS analysis; type: ADME, organism-based; design: dose 15.12 mg/kg, time < 8 hrs, route po; details: in vivo
[19] = Prodrug conversion in carboxylesterase 1 knockout C57BL/6 mouse brain assessed as Cmax of 2,6-Dimethoxy-4-(4-phenyl-5-thiophen-2-yl-1H-imidazol-2-yl)phenol at 15.12 mg/kg, po administered as single dose measured upto 8 hrs by LC-MS/MS analysis; type: ADME, organism-based; design: dose 15.12 mg/kg, time < 8 hrs, route po; details: in vivo
[20] = Stability in carboxylesterase 1 knockout C57BL/6 mouse plasma assessed as intact compound level at 15.12 mg/kg, po administered as single dose measured upto 8 hrs by LC-MS/MS analysis; type: ADME, organism-based; details: read-out: Stability
[21] = Prodrug conversion in carboxylesterase 1 knockout C57BL/6 mouse brain assessed as AUC of 2,6-Dimethoxy-4-(4-phenyl-5-thiophen-2-yl-1H-imidazol-2-yl)phenol at 15.12 mg/kg, po administered as single dose measured upto 8 hrs by LC-MS/MS analysis; type: ADME, organism-based; design: time < 8 hrs, dose 15.12 mg/kg, route po; details: in vivo
[22] = Half life in carboxylesterase 1 knockout C57BL/6 mouse brain at 15.12 mg/kg, po administered as single dose measured upto 8 hrs by LC-MS/MS analysis; type: ADME, organism-based
[23] = Stability in carboxylesterase 1 knockout C57BL/6 mouse brain assessed as intact compound level at 15.12 mg/kg, po administered as single dose measured upto 8 hrs by LC-MS/MS analysis; type: ADME, organism-based; details: read-out: Stability
[24] = Tmax in carboxylesterase 1 knockout C57BL/6 mouse plasma at 15.12 mg/kg, po administered as single dose measured upto 8 hrs by LC-MS/MS analysis; type: ADME, organism-based
[25] = Tmax in carboxylesterase 1 knockout C57BL/6 mouse brain at 15.12 mg/kg, po administered as single dose measured upto 8 hrs by LC-MS/MS analysis; type: ADME, organism-based
[26] = Prodrug conversion in carboxylesterase 1 knockout C57BL/6 mouse plasma assessed as AUC of 2,6-Dimethoxy-4-(4-phenyl-5-thiophen-2-yl-1H-imidazol-2-yl)phenol at 15.12 mg/kg, po administered as single dose measured upto 8 hrs by LC-MS/MS analysis; type: ADME, organism-based; design: time < 8 hrs, dose 15.12 mg/kg, route po; details: in vivo
[27] = Half life in carboxylesterase 1 knockout C57BL/6 mouse plasma at 15.12 mg/kg, po administered as single dose measured upto 8 hrs by LC-MS/MS analysis; type: ADME, organism-based
[28] = Prodrug conversion in carboxylesterase 1 knockout C57BL/6 mouse brain assessed as increase in 2,6-Dimethoxy-4-(4-phenyl-5-thiophen-2-yl-1H-imidazol-2-yl)phenol release at 15.12 mg/kg, po administered as single dose measured after 2 hrs by LC-MS/MS analysis; type: ADME, organism-based; details: in vivo
[29] = Stability in carboxylesterase 1 knockout C57BL/6 mouse assessed as intact compound level at 10 mg/kg, po administered as single dose measured upto 8 hrs by LC-MS/MS analysis; type: ADME, organism-based; details: in vivo, read-out: Stability
[30] = Prodrug conversion in carboxylesterase 1 knockout C57BL/6 mouse assessed as increase in 2,6-Dimethoxy-4-(4-phenyl-5-thiophen-2-yl-1H-imidazol-2-yl)phenol release at 10 mg/kg, po administered as single dose measured after 2 hrs by LC-MS/MS analysis; type: ADME, organism-based; details: in vivo

| Structure (SMILES) | Stability [1] [%] | Stability [9] [%] | Stability [11] [%] | other results |
| --- | --- | --- | --- | --- |
| COc1cc(-c2nc(-c3cccs3)c(-c3ccccc3)[nH]2)cc(OC)c1O | 89 | 98 | 103 | AUC [2]: 52.8 pmol·h/g; half-life [3]: 37.8 min; AUC [4]: 0.27 µM·h; half-life [5]: 27.6 min; Cmax [6]: 307 nM; Cmax [7]: 60 pmol/g; Tmax [8]: 30 min; Activity [10]: 4.9 nM; Kp at 2 h [12]: 0.1; concentration [13]: 23 nM; Tmax [14]: 30 min |
| CCC1CCCC(CC)N1C(=O)Oc1c(OC)cc(-c2nc(-c3ccccc3)c(-c3cccs3)[nH]2)cc1OC (centres undefined) | 90 | 51 | 78 |  |
| COc1cc(-c2nc(-c3ccccc3)c(-c3cccs3)[nH]2)cc(OC)c1OP(=O)(O)O | 102 | 55 | 91 |  |
| COc1cc(-c2nc(-c3ccccc3)c(-c3cccs3)[nH]2)cc(OC)c1OCOP(=O)(O)O | 1 | 21 | 96 |  |
| COc1cc(-c2nc(-c3ccccc3)c(-c3cccs3)[nH]2)cc(OC)c1OCOP(=O)(O)OCOC(=O)OC(C)C | 79 | 11 | 100 |  |
| COc1cc(-c2nc(-c3ccccc3)c(-c3cccs3)[nH]2)cc(OC)c1OC(=O)N1C2CCCC1CC2 | 76 | 95 | 85 |  |
| CCCCCN(C)C(=O)Oc1c(OC)cc(-c2nc(-c3ccccc3)c(-c3cccs3)[nH]2)cc1OC | 86 | 85 | 50 |  |
| CCCCCCCNC(=O)Oc1c(OC)cc(-c2nc(-c3ccccc3)c(-c3cccs3)[nH]2)cc1OC | 84 | 97 | 60 |  |
| COc1cc(-c2nc(-c3ccccc3)c(-c3cccs3)[nH]2)cc(OC)c1OC(=O)N1C2CCC1CC(N1CCCCC1)C2 (centres undefined) | 84 | 78 | 87 |  |
| COc1cc(-c2nc(-c3ccccc3)c(-c3cccs3)[nH]2)cc(OC)c1OC(=O)OC(OC(=O)C(C)(C)C)c1ccccc1 (centres undefined) | 69 | 80 | 83 |  |
| COc1cc(-c2nc(-c3ccccc3)c(-c3cccs3)[nH]2)cc(OC)c1OC(=O)C1=CN(C)C=CC1 | 46 | 22 | 52 | Drug metabolism [15]: 2.2 nM; Drug metabolism [16]: 28.3 nM |
| CCCCCC(=O)Oc1c(OC)cc(-c2nc(-c3ccccc3)c(-c3cccs3)[nH]2)cc1OC | 63 | 1 | 13 | Drug metabolism [15]: 36.5 nM; BPR [17]: 0.1; Drug metabolism [16]: 355 nM |
| CCCCCNC(=O)Oc1c(OC)cc(-c2nc(-c3ccccc3)c(-c3cccs3)[nH]2)cc1OC | 68 | 83 | 60 |  |
| COc1cc(-c2nc(-c3ccccc3)c(-c3cccs3)[nH]2)cc(OC)c1OC(=O)N1CCC(N2CCCCC2)CC1 | 48 |  | 90 | Cmax [18]: 148.9 pmol·h/g; Cmax [19]: 403 pmol·h/g; concentration at 8 h [20]: 195 nM; AUC [21]: 187.1 pmol·h/g; half-life [22]: 180 min; concentration at 8 h [23]: 86.5 nM; Tmax [24]: 60 min; Tmax [25]: 60 min; AUC [26]: 273.4 pmol·h/g; half-life [27]: 84 min; Drug metabolism [28]: 72.3 nM |
| COc1cc(-c2nc(-c3ccccc3)c(-c3cccs3)[nH]2)cc(OC)c1OC(C)=O | 6 | 0 | 28 |  |
| COc1cc(-c2nc(-c3ccccc3)c(-c3cccs3)[nH]2)cc(OC)c1OC(=O)N(C)C | 100 | 100 | 96 | concentration at 8 h [29]: 4300 nM; Drug metabolism [30]: 540.9 nM |
| COc1cc(-c2nc(-c3ccccc3)c(-c3cccs3)[nH]2)cc(OC)c1OC(=O)C(C)(C)C | 93 | 0 | 1 |  |
